Assay results from different studies.
Compare with care: the assays were run in different laboratories.
Target: Focal adhesion kinase 1 (PTK2, Homo sapiens, UniProt Q05397)

Compound	read-out	action	technique	concentration	measurement	value
O=c1[nH]c2ccccc2n1C1CCN(Cc2ccc(-c3[nH]c4cc5ncnc5cc4nc3-c3ccccc3)cc2)CC1	cell-free assay			0.5 µM	remaining signal	108%
Cn1cc(-c2cccc(N3CCc4c(sc5c4CC(C)(C)C5)C3=O)c2CO)cc(Nc2ccncn2)c1=O	enzyme activity	inhibitor		1 µM	inhibition	3%
N#CC1(c2ccccn2)CCN(Cc2cc(C(=O)O)c(=O)n3ccccc23)CC1	cell-free assay		competition with immobilised ligand	1 µM	remaining binding	100%
C#Cc1n[nH]c2c(-c3cn(C(C)c4ccccn4)c(=O)[nH]c3=O)cc(F)cc12 (stereo not shown)	enzyme activity	inhibitor		1 µM	inhibition	5.6%
Cc1nn(C)cc1-c1nc2c(N3CCN(Cc4ccc(Cl)cc4)CC3)c(Cl)cnc2[nH]1	binding		competition with immobilised ligand	1 µM	remaining binding	95%
Nc1ncc(-c2nc(N3CCOCC3)nc(N3CCOCC3)n2)c(C(F)F)n1	binding		competition with immobilised ligand	10 µM	remaining binding	100%
Cn1cncc1[C@](O)(COc1ccc(C#N)cc1-c1ccc(OC(F)(F)F)cc1)c1ccc(C#N)cc1	cell-free assay		competition with immobilised ligand	1 µM	remaining binding	77%
Cn1cc(-c2cc(F)cc(N3CCn4c(cc5c4CCCC5)C3=O)c2CO)cc(Nc2ccc(N3CCN(C4COC4)CC3)cn2)c1=O	enzyme activity	inhibitor		0.1 µM	inhibition	18%
COc1ncccc1-c1cnn2ccc(N3CCN(C(=O)OC(C)C)CC3)nc12	binding		competition with immobilised ligand	1 µM	remaining binding	97%
CC(C)(C)c1cc(C=C(C#N)C#N)cc(Br)c1O	enzyme activity	inhibitor		0.5 µM	remaining activity	107%
